Test [1] addresses T1, Phospholipase A2 group V (Homo sapiens) (UniProt P39877).
T1 sequence (whole entry): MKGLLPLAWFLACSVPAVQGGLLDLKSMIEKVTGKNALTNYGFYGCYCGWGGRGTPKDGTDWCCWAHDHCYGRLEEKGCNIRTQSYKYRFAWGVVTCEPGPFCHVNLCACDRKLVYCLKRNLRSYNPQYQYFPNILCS
As to the kind of experiment: Inhibition of human group 5 secretory PLA2 at 0.091 mole fraction in mixed-micelles by modified Dole assay.

For test [2], the target named is T2, 85/88 kDa calcium-independent phospholipase A2 (Homo sapiens) (UniProt O60733).
T2 sequence (whole entry): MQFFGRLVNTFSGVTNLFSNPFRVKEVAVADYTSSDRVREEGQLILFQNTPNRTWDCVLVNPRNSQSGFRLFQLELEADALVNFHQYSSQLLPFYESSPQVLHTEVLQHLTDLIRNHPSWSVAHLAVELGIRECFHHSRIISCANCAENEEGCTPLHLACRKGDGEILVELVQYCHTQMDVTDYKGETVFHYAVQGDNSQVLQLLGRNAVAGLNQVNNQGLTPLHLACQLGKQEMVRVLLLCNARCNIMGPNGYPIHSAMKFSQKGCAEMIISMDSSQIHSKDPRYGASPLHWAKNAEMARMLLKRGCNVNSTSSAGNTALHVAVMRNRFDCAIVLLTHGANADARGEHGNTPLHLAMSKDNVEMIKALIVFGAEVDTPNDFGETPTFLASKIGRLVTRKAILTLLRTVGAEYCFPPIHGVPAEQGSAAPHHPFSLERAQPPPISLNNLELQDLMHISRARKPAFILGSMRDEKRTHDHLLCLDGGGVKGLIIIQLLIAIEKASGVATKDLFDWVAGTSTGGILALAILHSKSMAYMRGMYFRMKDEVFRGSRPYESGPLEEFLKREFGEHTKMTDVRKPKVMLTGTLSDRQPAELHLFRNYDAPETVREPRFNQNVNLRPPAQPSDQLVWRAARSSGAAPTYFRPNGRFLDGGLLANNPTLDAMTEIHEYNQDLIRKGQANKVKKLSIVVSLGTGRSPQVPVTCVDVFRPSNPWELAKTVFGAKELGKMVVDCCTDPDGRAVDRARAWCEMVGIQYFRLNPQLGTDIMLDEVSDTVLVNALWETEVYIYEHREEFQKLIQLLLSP
In words: Inhibition of human group 6A calcium-independent PLA2 at 0.091 mole fraction in mixed-micelles by modified Dole assay.

The target of test [3] is T3, Cytosolic phospholipase A2 (Homo sapiens) (UniProt P47712).
T3 sequence (whole entry): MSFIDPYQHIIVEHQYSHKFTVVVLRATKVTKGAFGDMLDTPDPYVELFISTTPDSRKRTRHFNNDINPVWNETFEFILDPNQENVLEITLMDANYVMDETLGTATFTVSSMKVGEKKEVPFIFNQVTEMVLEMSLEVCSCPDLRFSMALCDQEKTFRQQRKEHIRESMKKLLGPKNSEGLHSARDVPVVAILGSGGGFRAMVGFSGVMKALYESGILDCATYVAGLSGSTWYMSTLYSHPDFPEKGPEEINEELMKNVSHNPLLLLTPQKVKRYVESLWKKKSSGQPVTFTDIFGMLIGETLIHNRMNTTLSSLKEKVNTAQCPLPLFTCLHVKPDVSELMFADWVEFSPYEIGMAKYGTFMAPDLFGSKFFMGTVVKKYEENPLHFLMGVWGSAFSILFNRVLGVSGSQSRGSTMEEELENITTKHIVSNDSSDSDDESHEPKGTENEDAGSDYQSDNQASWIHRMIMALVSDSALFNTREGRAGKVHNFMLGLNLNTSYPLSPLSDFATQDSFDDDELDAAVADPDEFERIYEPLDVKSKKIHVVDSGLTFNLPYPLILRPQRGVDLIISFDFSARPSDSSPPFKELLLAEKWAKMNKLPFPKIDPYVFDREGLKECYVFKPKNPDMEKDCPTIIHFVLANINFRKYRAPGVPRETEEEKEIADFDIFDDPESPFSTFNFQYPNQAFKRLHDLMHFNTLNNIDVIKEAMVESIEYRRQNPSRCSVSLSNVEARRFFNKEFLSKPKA
As to the kind of experiment: Inhibition of human group 4A cytosolic PLA2 at 0.091 mole fraction in mixed-micelles by modified Dole assay. Summed up:
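Buffer was 100 mM HEPES pH 7.5 with 90 μM CaCl2, 2 mM DTT and 0.1 mg/ml BSA. Inhibitor was screened at 0.091 mole fraction. Values are average percent inhibition, and 25% or less was scored as no inhibition.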

Test [4] deals with T2, 85/88 kDa calcium-independent phospholipase A2 (Homo sapiens). In words: Inhibition of human group 6A calcium-independent PLA2 treated in mixed-micelles by modified Dole assay. The method in brief:
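Typically 7 mole fractions from 0.00091 to 0.091 were tested. XI(50) is the inhibitor mole fraction giving 50% inhibition, from a symmetrical sigmoidal regression of % inhibition versus log concentration.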

In test [5] the target is T3, Cytosolic phospholipase A2 (Homo sapiens). In words: Inhibition of human group 4A cytosolic PLA2 treated in mixed-micelles by modified Dole assay. Summed up:
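Buffer was 100 mM HEPES pH 7.5 containing 90 μM CaCl2, 2 mM DTT and 0.1 mg/ml BSA. About 7 inhibitor mole fractions between 0.00091 and 0.091 were tested. XI(50) came from a symmetrical sigmoidal nonlinear fit of % inhibition versus log inhibitor.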

Our source for the inhibition and XI50 (mole fraction) values is ChEMBL document CHEMBL2417458, “New potent and selective polyfluoroalkyl ketone inhibitors of GVIA calcium-independent phospholipase A2” (Bioorg Med Chem, 2013).

Where only a bound is given, the exact number is not on record here.

A word on the inhibition: it is how much of the control response was suppressed.

As to `COc1ccc2cc(CCCCC(=O)C(F)(F)C(F)(F)F)ccc2c1`, the inhibition in test [1] was determined as 63.1%; in test [2], 92.5%; in test [3] it was 54.7%.
For the compound `COc1ccc(CCCCC(=O)C(F)(F)C(F)(F)F)cc1`, the results for the inhibition in test [1], in test [2] and in test [3] were 32.8%, 99.8% and below 25%, respectively. For the same compound, in test [4], the XI50 (mole fraction) was found to be 0.0001.
In the case of `COc1ccc2cc(CCCCC(=O)C(F)(F)F)ccc2c1`, the results for the inhibition in test [1], in test [2] and in test [3] were 41.7%, 92.6% and 85.5%, respectively.
For the compound `COc1ccc(CCCCC(=O)C(F)(F)F)cc1OC`, the results for the inhibition in test [1], in test [2] and in test [3] were below 25%, 62.5% and 28.8%, respectively.
Regarding `COc1ccccc1CCCCC(=O)C(F)(F)F`, the inhibition is below 25% in test [1], 82.8% in test [2] and 58.9% in test [3].
With `COc1ccc(CCCCC(=O)C(F)(F)C(F)(F)F)c(OC)c1`, the inhibition in test [1] stood at 38.7%; in test [2], 95.6%; in test [3], 35.6%. Also, in test [4], the XI50 (mole fraction) was determined as 0.0553.
In the case of `O=C(CCCCc1ccc(C(F)(F)F)cc1)C(F)(F)C(F)(F)F`, the values for the inhibition in test [1], in test [2] and in test [3] were 36.9%, 98.9% and 62.5%, respectively. In test [4], the XI50 (mole fraction) was determined as 0.0003.
Consider `O=C(CCCCc1ccc(-c2ccccc2)cc1)C(F)(F)C(F)(F)F`, for which the inhibition in test [1] was 38.3%; in test [2], 94.6%; in test [3] it was 72.6%. Moreover, the XI50 (mole fraction) in test [4] was found to be 0.0134.
As to `O=C(CCCCc1ccc(F)cc1)C(F)(F)F`, the inhibition in test [1] is below 25%; in test [2], 98.5%; in test [3], 41.4%. Moreover, in test [4], the XI50 (mole fraction) came out at 0.0002.
`COc1ccc(CCCCC(=O)C(F)(F)C(F)(F)F)cc1OC`: the inhibition in test [1] was below 25%; in test [2] it was 78.3%; in test [3], below 25%.
For `O=C(CCc1ccccc1-c1ccccc1)C(F)(F)F`, the figures for the inhibition in test [2] and in test [3] were 75% and below 25%, respectively.
Turning to `O=C(CCCCc1ccc(C(F)(F)F)cc1)C(F)(F)F`, the results for the inhibition in test [1], in test [2] and in test [3] were 30.4%, 99.9% and 83.9%, respectively. Moreover, the XI50 (mole fraction) in test [4] came out at 0.0002.
For `O=C(CCCCc1ccc(-c2ccccc2)cc1)C(F)(F)F`, the inhibition in test [1] came out at 40.5%; in test [2], 97.9%; in test [3], 96.5%. In addition, the XI50 (mole fraction) in test [4] is 0.0189; in test [5] it was 0.0074.
For `COc1ccc(CCCCC(=O)C(F)(F)F)c(OC)c1`, the inhibition is below 25% in test [1], 89.6% in test [2] and 64.3% in test [3].
With `O=C(CCCCc1ccccc1)C(F)F`, the inhibition in test [1] is below 25%; in test [2] it was 87.4%; in test [3] it was below 25%.
Consider `O=C(CCCCc1cccc2ccccc12)C(F)(F)F`, for which the inhibition in test [1] is 31.9%; in test [2], 98.7%; in test [3], 77.4%. In addition, the XI50 (mole fraction) in test [4] was 0.0018.
With `COc1ccccc1CCCCC(=O)C(F)(F)C(F)(F)F`, the inhibition was found to be 39.1% in test [1], 95.5% in test [2] and 30.5% in test [3]. The XI50 (mole fraction) in test [4] worked out at 0.0263.
As to `COc1ccc(CCCCC(=O)C(F)(F)F)cc1`, the inhibition was below 25% in test [1], 99.8% in test [2] and 54.3% in test [3]. The XI50 (mole fraction) in test [4] amounted to 0.0001.
In the case of `O=C(CCCCc1cccc2ccccc12)C(F)(F)C(F)(F)C(F)(F)F`, the inhibition in test [1] worked out at 57.8%; in test [2], 76.7%; in test [3], 60.4%.
Turning to `O=C(CCCCc1cccc2ccccc12)C(F)(F)C(F)(F)F`, the inhibition in test [1] was 29.4%; in test [2] it was 96.4%; in test [3] it was 64%. Besides, in test [4], the XI50 (mole fraction) worked out at 0.0034.
On to `O=C(CCc1ccccc1-c1ccccc1)C(F)(F)C(F)(F)F`, for which the inhibition in test [2] was 90.4%; in test [3], below 25%.
For `O=C(CCCc1ccccc1)C(F)F`, the inhibition in test [1] is below 25%; in test [2], 86.5%; in test [3], below 25%.
Consider `O=C(CCCCc1ccc(F)cc1)C(F)(F)C(F)(F)F`, for which the inhibition in test [1] is 29.3%; in test [2] it was 98.2%; in test [3], below 25%. Further, the XI50 (mole fraction) in test [4] stood at 0.0003.
Consider `O=C(CCCCc1ccc2c(c1)OCO2)C(F)(F)F`, for which the inhibition in test [1] was below 25%; in test [2], 98.7%; in test [3], 41.2%. The XI50 (mole fraction) in test [4] stood at 0.0025.
For `O=C(CCCCc1ccc2c(c1)OCO2)C(F)(F)C(F)(F)F`, in that order: 29.4%, 99.5%, 38.3% and 0.0019.
